Test results reported in ChEMBL document CHEMBL1150157, “Five new steroidal saponins from Solanum chrysotrichum leaves and their antimycotic activity” (2002).
Converted amounts (≈) assume the structure as drawn.

Experiments:
Type in all cases: functional
[1] = tested on: Trichophyton mentagrophytes; experiment: Antimicrobial activity against Trichophyton mentagrophytes ATCC 28185 after 72 hrs by agar dilution method; details: ATCC 28185, 72 h
Outline: (§1)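 Dermatophytes maintained on potato dextrose agar at 27 °C. Assayed by agar dilution on Sabouraud glucose agar. Pure compounds in DMSO were serially diluted 2-fold (400–3.125 µg/mL) into the medium, with final DMSO ≤2%. Spots of 10^6 spores/mL (hemocytometer count) were applied with a 0.010 mL loop. Plates ran at 29 °C for 72 h, in triplicate. MIC was the lowest concentration with no visible growth.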

[2] = tested on: Trichophyton rubrum; experiment: Antimicrobial activity against Trichophyton rubrum ATCC 28188 after 72 hrs by agar dilution method; details: ATCC 28188, 72 h; outline: as §1
[3] = tested on: Aspergillus niger; experiment: Antimicrobial activity against Aspergillus niger ATCC 10335 after 48 hrs by agar dilution method; details: ATCC 10335, 48 h
Outline: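 A. niger maintained on potato dextrose agar at 27 °C. Tested by agar dilution on Sabouraud glucose agar with 2-fold serial DMSO dilutions of pure compounds (400–3.125 µg/mL) added to the medium, final DMSO ≤2%. Inoculum was 10^6 spores/mL, hemocytometer-counted, applied by 0.010 mL loop. Incubation at 29 °C for 48 h, in triplicate. MIC was the lowest concentration preventing visible growth.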

[4] = tested on: Candida albicans; experiment: Antimicrobial activity against Candida albicans ATCC 10231 after 24 hrs by agar dilution method
Outline: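 C. albicans kept on Sabouraud glucose agar, which also served as the assay medium. Pure compounds in DMSO were diluted 2-fold serially (400–3.125 µg/mL) into the agar, final DMSO ≤2%. An inoculum of 10^5 cells/mL (hemocytometer) was spotted with a 0.010 mL calibrated loop. Plates were held at 29 °C for 24 h, in triplicate. MIC was the lowest concentration inhibiting visible growth.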

## C[C@@H]1CC[C@@]2(OC1)O[C@H]1C[C@H]3[C@@H]4C[C@H](O[C@@H]5O[C@H](C)[C@@H](O)[C@H](O)[C@H]5O)[C@H]5C[C@@H](O)CC[C@]5(C)[C@H]4CC[C@]3(C)[C@H]1[C@@H]2C
[1]
  MIC: 25 µg/mL (≈ 43.2 µM)
[2]
  MIC: 50 µg/mL (≈ 86.4 µM)
[3]
  MIC: > 400 µg/mL
[4]; ATCC 10231, 24 h
  MIC: 200 µg/mL (≈ 346 µM)

## C[C@H]1CO[C@@]2(O[C@H]3C[C@H]4[C@@H]5C[C@H](O[C@@H]6O[C@H](C)[C@@H](O)[C@H](O[C@@H]7O[C@@H](C)[C@H](O)[C@@H](O)[C@H]7O)[C@H]6O)[C@H]6C[C@@H](O)CC[C@]6(C)[C@H]5CC[C@]4(C)[C@H]3[C@@H]2C)[C@@H](O)C1
[1]
  MIC: 200 µg/mL (≈ 270 µM)
[2]
  MIC: 200 µg/mL (≈ 270 µM)
[3]
  MIC: 200 µg/mL (≈ 270 µM)
[4]; ATCC 10231, 24 h
  MIC: 200 µg/mL (≈ 270 µM)

## C[C@@H]1CC[C@@]2(OC1)O[C@H]1C[C@H]3[C@@H]4C[C@H](O[C@@H]5O[C@H](C)[C@@H](O)[C@H](O[C@@H]6OC[C@@H](O)[C@H](O)[C@H]6O)[C@H]5O)[C@H]5C[C@@H](O)CC[C@]5(C)[C@H]4CC[C@]3(C)[C@H]1[C@@H]2C
[1]
  MIC: 12.5 µg/mL (≈ 17.6 µM)
[2]
  MIC: 12.5 µg/mL (≈ 17.6 µM)
[3]
  MIC: 100 µg/mL (≈ 141 µM)
[4]; ATCC 10231, 24 h
  MIC: 200 µg/mL (≈ 281 µM)

## C[C@@H]1CC[C@@]2(OC1)O[C@H]1C[C@H]3[C@@H]4C[C@H](O[C@@H]5O[C@H](C)[C@@H](O)[C@H](O[C@@H]6O[C@@H](C)[C@H](O)[C@@H](O)[C@H]6O)[C@H]5O)[C@H]5C[C@@H](O)CC[C@]5(C)[C@H]4CC[C@]3(C)[C@H]1[C@@H]2C
[1]
  MIC: 200 µg/mL (≈ 276 µM)
[2]
  MIC: 50 µg/mL (≈ 69 µM)
[3]
  MIC: 400 µg/mL (≈ 552 µM)
[4]; ATCC 10231, 24 h
  MIC: 200 µg/mL (≈ 276 µM)

## C[C@@H]1CC[C@@]2(OC1)O[C@H]1C[C@H]3[C@@H]4C[C@H](O[C@@H]5OC[C@@H](O)[C@H](O)[C@H]5O)[C@H]5C[C@@H](O)CC[C@]5(C)[C@H]4CC[C@]3(C)[C@H]1[C@@H]2C
[1]
  MIC: 100 µg/mL (≈ 177 µM)
[2]
  MIC: 100 µg/mL (≈ 177 µM)
[3]
  MIC: > 400 µg/mL
[4]; ATCC 10231, 24 h
  MIC: 200 µg/mL (≈ 354 µM)

## NYSTATIN
[4]
  MIC: 8 µg/mL

## Clc1ccc(COC(Cn2ccnc2)c2ccc(Cl)cc2Cl)c(Cl)c1 (centres undefined) [MICONAZOLE]
[1]
  MIC: 4 µg/mL (≈ 9.61 µM)
[2]
  MIC: 4 µg/mL (≈ 9.61 µM)
[3]
  MIC: 8 µg/mL (≈ 19.2 µM)
